PfG6PD inh: PfG6PD (Plasmodium falciparum) enzyme inhibition | PfGluPho enzyme, NADPH resazurin-diaphorase fluorescence | actives 0.78% (n = 350,000) | inhibition, % at 20 µM;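 active means inhibition reaching at least a set limit at 20 µM in the primary screen, cut at about 59% in these data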
B2AR ag: activates human beta-2 adrenergic receptor causing internalization; P07550; Am2.2-beta2AR cells, FAP receptor internalization, flow cytometry; response, % (concentration not given with the values); actives 0.43% (n = 340,000);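 active means response above a set limit, near 3 SD of response in nonfluorescent compounds, cut at about 42% in these data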
ABHD5-PLIN5 inh: inhibitors of human ABHD5-perilipin-5 interaction; actives 0.78% (n = 360,000); Q00G26+Q8WTS1; inhibition, % at 4 µM; Split G. princeps luciferase complementation, luminescence, 4 h;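 active means inhibition above the mean inhibition across every tested compound plus 3 SD, cut at about 22% in these data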
Target sequence (Q00G26 whole entry, looked up): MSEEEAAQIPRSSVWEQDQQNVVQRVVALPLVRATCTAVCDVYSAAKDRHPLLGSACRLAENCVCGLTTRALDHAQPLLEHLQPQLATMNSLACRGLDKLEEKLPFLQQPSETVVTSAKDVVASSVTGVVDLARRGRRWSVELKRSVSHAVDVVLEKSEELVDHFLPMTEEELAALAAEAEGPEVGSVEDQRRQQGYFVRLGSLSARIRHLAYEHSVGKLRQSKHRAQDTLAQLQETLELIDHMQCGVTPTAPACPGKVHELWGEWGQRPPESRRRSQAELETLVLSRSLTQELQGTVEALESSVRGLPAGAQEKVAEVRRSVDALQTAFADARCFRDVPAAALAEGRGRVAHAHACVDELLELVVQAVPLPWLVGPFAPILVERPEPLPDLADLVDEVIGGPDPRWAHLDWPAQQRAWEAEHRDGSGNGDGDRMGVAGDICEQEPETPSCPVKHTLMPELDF
Target sequence (Q8WTS1 whole entry, looked up): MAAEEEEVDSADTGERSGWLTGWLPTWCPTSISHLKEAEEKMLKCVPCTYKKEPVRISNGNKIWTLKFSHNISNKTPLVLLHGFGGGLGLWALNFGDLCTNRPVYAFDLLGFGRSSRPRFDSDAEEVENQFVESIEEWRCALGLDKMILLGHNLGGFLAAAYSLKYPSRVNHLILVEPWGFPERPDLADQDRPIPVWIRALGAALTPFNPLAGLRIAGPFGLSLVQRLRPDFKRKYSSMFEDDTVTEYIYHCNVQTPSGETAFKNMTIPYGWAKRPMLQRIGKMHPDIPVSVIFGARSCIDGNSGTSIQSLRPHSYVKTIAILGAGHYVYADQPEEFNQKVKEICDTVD
MC4R ag barr: activates human MC4R beta-arrestin recruitment. U2OS MC4R beta-arrestin complementation, luminescence; percent of melanotan II response, DMSO zero. actives 0.98% (n = 360,000). activation, % at 8.9 µM. P32245;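 active means activation above a per-plate cutoff, the mean activation of sample wells on that plate plus 3 SD, cut at about 8% in these data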
MC4R antag cAMP: blocks human MC4R cAMP signaling. P32245. MC4R-expressing cells, MTII-stimulated cAMP, LANCE TR-FRET. inhibition, % at 6.5 µM. actives 0.48% (n = 360,000);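 active means inhibition above its plate's cutoff, the mean of tested wells on that plate plus 3 SD, cut at about 29% in these data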
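System – human MC4R-expressing U2OS cells · Also added – Melanotan II · Dosing – one concentration, 6.5 µM nominal · Timing – 30-min compound, 1-h challenge, 1-h detection, room temperature · Measured by – Eu-cAMP/anti-cAMP TR-FRET, emission 671 nm · Replicates – singlicate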
Hits are given with their value; - = inactive; . = no result shown; ! = not active in a repeat. Only some compounds are listed: those with a hit (about 3% of all), similar ones and a draw of the others.

SMILES	PfG6PD inh	B2AR ag	ABHD5-PLIN5 inh	MC4R ag barr	MC4R antag cAMP
CN1C(=O)CC(Nc2cccc3cccc(N)c23)C1=O (centres undefined)	64	-	-	-	-
CS(=O)(=O)c1ncc(Cl)c(C(=O)Nc2ccc3ccccc3c2)n1	-	48	77	-	-
CCOc1ccc(NCc2cc3c(C(C)(C)C)nn(-c4ccccc4)c3[nH]c2=O)cc1	-	-	-	11	-
COc1cccc(NC(=O)Nc2cc(C(=O)O)ccc2N2CC3CC(C2)c2cccc(=O)n2C3)c1 (centres undefined)	-	-	-	-	-
CC1(C)CC[C@]2(C(=O)n3ccnc3)CC[C@]3(C)[C@H](C(=O)C=C4[C@@]5(C)C=C(C#N)C(=O)C(C)(C)[C@@H]5CC[C@]43C)[C@@H]2C1	-	59	-	-	-
COc1ccc(CN(C)C(=O)c2ccncc2)c(OC)c1	-	-	-	-	-
CNCc1nc2ccccc2[nH]1	-	-	-	-	-
CCOC(=O)[C@]12CCC=C1N(Cc1ccco1)C(=O)[C@H](CC(=O)NCCCCc1ccccc1)C2	.	.	-	.	.
COc1ccccc1OCCC(=O)OCC(=O)c1c(N)n(C)c(=O)n(C)c1=O	-	-	-	-	-
Cc1nc(N2N=C(c3ccc(Cl)cc3)CC2c2ccco2)sc1C(=O)N(C)C (centres undefined)	-	-	22	-	-
O=[N+]([O-])c1cc(S(=O)(=O)NCCN2CCOCC2)ccc1Sc1nnnn1-c1ccccc1	-	-	-	-	-
Cc1c(NS(=O)(=O)c2cccc(C(=O)Nc3cccc(F)c3)c2)c(=O)n(-c2ccccc2)n1C	-	-	-	-	-
COc1ccc(C(=O)O/N=C(\N)c2ccccc2)cc1	-	-	-	-	-
O=C(Nc1cccnc1Cl)c1cc(-c2cccc(O)c2)on1	-	-	-	12	-
CC1(C(=O)NS(=O)(=O)c2cccc(C#N)c2)CCN1C(=O)Cc1cc(F)ccc1F (centres undefined)	.	.	-	-	-
CCN1C/C(=C/c2ccc(N3CCOCC3)cc2)C(=O)/C(=C/c2ccc(N3CCOCC3)cc2)C1	-	-	58	-	-
O=c1[nH]ncc(N/N=C/c2ccccc2)c1Cl	-	-	-	-	-
COC(=O)/C(=C\c1ccc([N+](=O)[O-])o1)NC(=O)c1ccccc1	-	56	-	-	-
O=C1CN(C(=O)COC(=O)c2ccc[n+]([O-])c2)c2ccccc2N1	-	-	-	-	-
CNc1ncnc(Sc2nc(N)nc3nc[nH]c23)c1[N+](=O)[O-]	-	-	-	-	-
COc1cc(O)cc(O)c1C(=O)/C=C/c1ccccc1	-	-	-	-	-
Cc1ccc(NC2=C/C(=N/S(=O)(=O)c3cccs3)c3ccccc3C2=O)cc1	-	43	-	-	-
CCOC1=C2[C@@H](CN(S(=O)(=O)c3ccc(C)cc3)[C@H]2c2ccccc2Cl)[C@H]2C(=O)N(C)C(=O)[C@H]2C1	.	.	-	.	.
C=Cc1c(C)c2cc3[nH]c(cc4nc(cc5nc(cc1[nH]2)C(C)=C5CCC(=O)O)C(CCC(=O)O)=C4C)c(C)c3C=C	-	45!	-	-	-
Cc1ccc(C)c(N(C)C(=O)c2cc3c(=O)[nH]c4ccc(C)cc4c3s2)c1	-	-	-	9.1	-
SMILES	PfG6PD inh	B2AR ag	ABHD5-PLIN5 inh	MC4R ag barr	MC4R antag cAMP
CCOC(=O)c1c(C)[nH]c(C(=O)COC(=O)/C=C/c2ccc3c(c2)OCO3)c1C	-	53	-	-	-
CCOC(=O)c1cc2c(=O)n3cccc(C)c3nc2n(Cc2ccco2)c1=NC(=O)c1ccccc1	-	-	22	-	-
Cc1cc(-c2cc(C(=O)NCc3ccccc3)on2)nc(NC2CCCC2)n1	-	-	-	-	-
O=C(O)CC/C(=N/NC(=O)CNC(=O)c1ccc2c(c1)OCCO2)c1ccccc1	-	-	-	-	-
CC(C)=CCC/C(C)=C/Cc1c(O)ccc(C(=O)/C=C/c2ccc(O)cc2)c1O	-	-	-	8.6	-
C#CCOCCOCCOCCNc1nc(N2CCN(C(=O)[C@H](CCCCN)n3cc([C@@H](N)C(C)CC)nn3)CC2)nc(N2CCN(C(=O)[C@H](Cc3cc4ccccc4[nH]3)n3cc([C@@H](N)CC(C)C)nn3)CC2)n1 (some centres undefined)	60	-	24	-	-
c1ccc(NCCC2OCC3(CO2)COC(CCNc2ccccc2)OC3)cc1 (centres undefined)	-	-	-	-	-
CCc1nnc(NC(=O)c2ccc3ccccc3n2)s1	-	-	-	-	-
CCN(CC)CCOCCOC(=O)C(CC)(CC)c1ccccc1	-	-	23	-	-
Nc1c(N2CCOCC2)cc(Cl)c2nonc12	-	46	-	-	-
